We go through 23 compounds from ChEMBL document CHEMBL3585270, “Discovery of oxime-bearing naphthalene derivatives as a novel structural type of Nrf2 activators” (Bioorg Med Chem, 2015).

Activity calls are given as the source filed them. No cut-off for these calls is given here.

The nature of experiment [1]: Cytotoxicity against human NPC-TW01 cells assessed as reduction in cell viability by MTT assay. In kind it is cell-based. The method, boiled down:
(§1)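 Cells cultured in MEM or RPMI1640 with 10% FBS, 37 °C, 5% CO₂. After compound exposure, 5 µg/ml MTT in MEM for 2 h at 37 °C, then solubilized overnight at 37 °C (40% DMF, 20% SDS); absorbance at 570 nm. IC50 taken from linear portion of curve as concentration cutting absorbance 50% versus control.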
In general terms: Formazan colour is commonly taken as a measure of viable cells.

A further experiment concerns NCI-H226. Description: Cytotoxicity against human NCI-H226 cells assessed as reduction in cell viability by MTT assay. In kind it is cell-based. The method, boiled down: as §1
Experiment [2] deals with T1, Nuclear factor erythroid 2-related factor 2 (Homo sapiens) (UniProt Q16236).
T1 sequence (whole entry): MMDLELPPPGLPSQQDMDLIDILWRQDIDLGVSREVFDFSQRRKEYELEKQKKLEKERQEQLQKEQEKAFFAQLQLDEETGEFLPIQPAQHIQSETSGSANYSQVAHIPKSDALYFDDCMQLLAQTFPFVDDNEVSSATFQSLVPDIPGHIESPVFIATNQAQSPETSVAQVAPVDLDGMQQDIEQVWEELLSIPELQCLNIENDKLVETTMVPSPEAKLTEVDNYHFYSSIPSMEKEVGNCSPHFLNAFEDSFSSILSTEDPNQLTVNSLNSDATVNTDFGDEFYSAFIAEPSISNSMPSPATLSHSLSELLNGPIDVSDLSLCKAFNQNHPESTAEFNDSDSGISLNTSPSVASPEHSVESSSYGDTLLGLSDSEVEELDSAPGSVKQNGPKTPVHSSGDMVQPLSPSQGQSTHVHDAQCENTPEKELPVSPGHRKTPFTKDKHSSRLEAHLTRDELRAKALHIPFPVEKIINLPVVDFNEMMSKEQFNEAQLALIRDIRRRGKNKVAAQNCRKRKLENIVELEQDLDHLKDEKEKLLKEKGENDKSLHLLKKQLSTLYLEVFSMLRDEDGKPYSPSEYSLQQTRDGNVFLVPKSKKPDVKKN
Description: Activation of Nrf2 in human NPC-TW01 or HONE1 cells expressing ARE-luciferase at 20 uM incubated for 16 hrs by luciferase reporter gene assay relative to untreated control. In kind it is cell-based. In general terms: In a reporter assay the amount or activity of a reporter protein is the signal.

The next experiment relates to Jurkat. Description: Cytotoxicity against human Jurkat cells assessed as reduction in cell viability by MTT assay. In kind it is cell-based. The method, boiled down: as §1
For experiment [3], the target named is T1, Nuclear factor erythroid 2-related factor 2 (Homo sapiens). Nature of the experiment: Induction of Nrf2 Ser40 phosphorylation in human NPC-TW01 cells expressing pGL4-9ARE incubated for 6 and 12 hrs by Western blot method. In kind it is cell-based. The method, boiled down:
(§2)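 TW01-pGL4-9ARE cells treated and harvested at set times; lysed in NP-40 buffer with phosphatase/protease inhibitors, protein by BCA. 40 µg lysate on 10% SDS-PAGE, PVDF transfer, 5% BSA/TBS-Tween block; primary antibodies (p-Nrf2 Ser40, total Nrf2, actin) overnight at 4 °C, HRP secondary 1 h room temperature; imaged by chemiluminescence imager.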

In experiment [4] the test system is NPC-TW01. Description: Inhibition of H2O2-induced intracellular oxidative stress in human NPC-TW01 cells expressing pGL4-9ARE at 20 uM pre-treated for 6 hrs before H2O2 challenge for 16 hrs by DCFH-DA dye based flow cytometry. In kind it is functional, cell-based. The procedure, abridged:
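TW01-pGL4-9ARE cells, 1 × 10⁵ per well, grown overnight, pre-treated 20 µM for 6 h, then 500 µM H2O2 for 16 h. Stained with 20 µM DCFH-DA 30 min at 37 °C, resuspended in PBS, analysed by flow cytometry; geometric mean fluorescence reported, p < 0.05 versus H2O2 alone.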

Experiment [5] addresses T1, Nuclear factor erythroid 2-related factor 2 (Homo sapiens). Description: Activation of Nrf2 in human NPC-TW01 or HONE1 cells expressing ARE-luciferase at 20 uM incubated for 16 hrs in presence of PKC signaling inhibitor staurosporine by luciferase reporter gene assay relative to untreated control. In kind it is cell-based.
Experiment [6] deals with NPC-TW01. Nature of the experiment: Effect on Nrf2 protein expression in human NPC-TW01 cells expressing pGL4-9ARE incubated for 6 and 12 hrs by Western blot method. In kind it is functional, cell-based. The method, boiled down: as §2

On to `O/N=C(\COc1ccc2ccccc2c1)c1ccc2ccccc2c1`, for which the IC50 (commonly the concentration that gives 50% inhibition) is > 50 µM in experiment [1], 37.1 µM in the experiment on NCI-H226 and 24.3 µM in the experiment with Jurkat. For the same compound, in experiment [2], the fold change (FC) was found to be 1.36.
`COc1ccc(OC)c(/C(COc2cccc3ccccc23)=N/O)c1`: the concentration for half-maximal inhibition (IC50) in experiment [1] is 32.3 µM; in the experiment with NCI-H226, 41.5 µM; in the experiment with Jurkat, > 50 µM. Besides, the fold change (FC) in experiment [2] worked out at 0.93.
For `O/N=C(\COc1ccc2ccccc2c1)c1ccc(Cl)cc1`, in that order: 26 µM, 34.9 µM, 37.3 µM and 1.07.
For the compound `O/N=C(\COc1ccc2ccccc2c1)c1ccccc1`, the IC50 (in experiment [1]; in the experiment on NCI-H226; in the experiment with Jurkat) was > 50 µM in each case. In addition, the result in experiment [3] was Active. Further, the inhibition entry in the experiment on NPC-TW01 [4] is “Active”. In addition, the result (in experiment [5]; with NPC-TW01 [6]) was inactive. In addition, the fold change (FC) in experiment [2] was 3.49.
Regarding `O/N=C(\COc1ccc2ccccc2c1)c1ccc(-c2ccccc2)cc1`, the 50% inhibitory concentration (IC50) (in experiment [1]; in the experiment on NCI-H226; in the experiment with Jurkat) was > 50 µM each time. In experiment [2], the fold change (FC) came out at 1.18.
With `O/N=C(\COc1cccc2ccccc12)c1ccccc1`, the half-maximal inhibitory concentration (IC50) in experiment [1] was > 50 µM; in the experiment on NCI-H226, 47.1 µM; in the experiment with Jurkat, > 50 µM. The fold change (FC) in experiment [2] stood at 1.14.
As to `COc1ccc(/C(COc2ccc3ccccc3c2)=N/O)cc1`, the IC50 in experiment [1] is > 50 µM; in the experiment with NCI-H226, > 50 µM; in the experiment on Jurkat, 35.8 µM. In addition, the outcome in experiment [3] was Active. In addition, in the experiment on NPC-TW01 [4], the inhibition entry was “Active”. Also, the outcome (in experiment [5]; with NPC-TW01 [6]) was inactive. In addition, the fold change (FC) in experiment [2] came out at 1.65.
Turning to `O/N=C(\COc1cccc2ccccc12)c1ccc(Cl)cc1`, the half-maximal inhibitory concentration (IC50) (in experiment [1]; with NCI-H226; in the experiment with Jurkat) was > 50 µM each time. The fold change (FC) in experiment [2] came out at 1.
Turning to `COc1ccc(/C(COc2cccc3ccccc23)=N/O)cc1`, the values for the IC50 (in experiment [1]; in the experiment with NCI-H226; in the experiment on Jurkat) were 32.3 µM, 36.7 µM and 31.8 µM, respectively. For the same compound, in experiment [2], the fold change (FC) came to 1.1.
On the same counts, the results for `O/N=C(\COc1ccc2ccccc2c1)c1ccc(C(F)(F)F)cc1` are 30.7 µM, 34.1 µM, 36.2 µM and 1.05.
For `O/N=C(\COc1cccc2ccccc12)c1ccc(C(F)(F)F)cc1`, in that order: 46.4 µM, > 50 µM, > 50 µM and 1.01.
On the same counts, the results for `O/N=C(\COc1cccc2ccccc12)c1ccc2ccccc2c1` are 36.1 µM, 38.9 µM, > 50 µM and 1.25.
`O/N=C(\COc1cccc2ccccc12)c1ccc(F)c(F)c1`: the IC50 in experiment [1] is 36.8 µM; in the experiment on NCI-H226, > 50 µM; in the experiment with Jurkat, 42.6 µM. The fold change (FC) in experiment [2] worked out at 0.86.
For `O/N=C(\COc1cccc2ccccc12)c1ccc(-c2ccccc2)cc1`, in that order: > 50 µM, > 50 µM, > 50 µM and 1.19.
`O/N=C(\COc1ccc2ccccc2c1)c1ccc(F)c(F)c1`: the IC50 in experiment [1] was found to be 36.1 µM; in the experiment with NCI-H226 it was 42.8 µM; with Jurkat, 44.6 µM. In addition, the fold change (FC) in experiment [2] was found to be 1.42.
For `COc1ccc(OC)c(/C(COc2ccc3ccccc3c2)=N/O)c1`, the half-maximal inhibitory concentration (IC50) in experiment [1] turned out to be 16.7 µM; in the experiment on NCI-H226, 8.6 µM; with Jurkat it was 10.1 µM. The fold change (FC) in experiment [2] worked out at 0.65.
On the same counts, the results for `O/N=C(\COc1ccc2ccccc2c1)c1ccc(Br)cc1` are 27.9 µM, 39.1 µM, 47.2 µM and 0.95.
On the same counts, the results for `O/N=C(\COc1cccc2ccccc12)c1ccc(F)cc1` are > 50 µM, > 50 µM, > 50 µM and 1.09.
In the case of `CC(C)(C)c1cc(O)ccc1O`, in experiment [2], the fold change (FC) is 1.77.
As to `O/N=C(\COc1cccc2ccccc12)c1ccc(Br)cc1`, the IC50 (in experiment [1]; with NCI-H226; in the experiment with Jurkat) was > 50 µM each time. In addition, the fold change (FC) in experiment [2] is 1.03.
As for `C/C(COc1ccc2ccccc2c1)=N\O`, the half-inhibitory concentration (IC50) (in experiment [1]; in the experiment with NCI-H226; with Jurkat) was > 50 µM each time. Also, the outcome in experiment [3] was Active. Moreover, the inhibition entry in the experiment on NPC-TW01 [4] was “Active”. For the same compound, the outcome (in experiment [5]; in the experiment with NPC-TW01 [6]) was inactive. The fold change (FC) in experiment [2] was 2.04.
Take `O/N=C(\COc1ccc2ccccc2c1)c1ccc(F)cc1`: the IC50 (in experiment [1]; in the experiment with NCI-H226; in the experiment with Jurkat) was > 50 µM each time. In experiment [3], the result was Active. In addition, the inhibition entry with NPC-TW01 [4] is “Active”. In addition, the result (in experiment [5]; in the experiment with NPC-TW01 [6]) was inactive. For the same compound, the fold change (FC) in experiment [2] is 2.61.
Regarding `C/C(COc1cccc2ccccc12)=N\O`, the IC50 (in experiment [1]; in the experiment on NCI-H226; in the experiment with Jurkat) was > 50 µM each time. In addition, the fold change (FC) in experiment [2] was found to be 1.17.
